Screening data as filed in PubChem BioAssay.
Hits are enriched below; roughly 4.8% of the tested compounds scored in any of these assays.
CSC inhib – cancer stem cell viability inhibitors, primary screen, luminescence. cancer stem cell-like cells viability. inhibition, % at 7.5 µM. 1.1% of 300,000 active. AID 2717, 2010; in the data active means inhibition above about 75%; inconclusive means no clear call, values can overlap the other calls; tested in HMLE shEcad cells
T cruzi inh – inhibitors of intracellular T. cruzi growth, primary screen, luminescence, NIH3T3 host cells; inhibition, % (test concentration not listed); 1.4% of 300,000 active; T. cruzi beta-gal in NIH3T3, 90 h;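 active means mean inhibition across valid replicates above about 55%, limit read from the data; inconclusive means mean below that limit but half or more replicates reach it; inactive means mean below it, under half of replicates reach it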;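 further: signal also drops with host cell toxicity which is not excluded here; 0% = plate median of DMSO wells and 100% = zero luminescence signal; higher percent means less beta-gal luminescence so fewer parasites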
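System: NIH/3T3 fibroblasts plus reporter T. cruzi. Medium: DMEM plus 2% FBS. Probe or stimulus: 5000 reporter trypomastigotes per well. Compound: single 50 nL compound addition per well in DMSO. Incubation: co-culture of at least 90 h after 3 h attachment. Detection: GalScreen β-gal luminescence, detergent lysis, 60 min. Evaluation: parasite load inhibition, %.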
Efflux pump mplx – inhibitors of Candida efflux pumps in yeast, primary screen, S. cerevisiae, Nile Red, multiplex | S. cerevisiae Candida pump triplex | inhibition, % at 10 µM | 0.44% of 330,000 active | AID 485275, 2010;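 active means plate passing quality check with inhibition over a set limit, or well fluorescence over plate mean plus 4 SD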;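 further: Nile Red retained in pooled yeast measured as flow cytometry median fluorescence; 0% = buffer negative control and 100% = Enniatin B positive control; higher means more Nile Red kept so more efflux inhibition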
Beta apoptosis – inhibitors of cytokine-induced beta cell apoptosis, primary screen, luminescence. INS-1E cytokine-induced death, ATP luminescence, 48 h; percent of positive-control rescue, neutral wells zero. protection from apoptosis, % (no concentration beside the values). 0.8% of 300,000 active. AID 435005, 2010;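 active means Every replicate reaches about 75%, or at least half do and their mean reaches it too, limit read from the data; inconclusive means At least half of replicates reach the limit but their mean does not; inactive means Under half of replicates reach the limit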;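 further: 0% = cytokine-treated negative control wells and 100% = positive control rescue; higher means more ATP so stronger rescue from cytokine killing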
SUMO Mot1 rescue – yeast Mot1-301 growth rescue at high temperature, primary screen, SUMOylation pathway inhibitor project, S. cerevisiae, ATP luminescence, 38.5C. S. cerevisiae Mot1-301 growth rescue; percent above DMSO median, 100 means doubled. growth rescue, % at 18.8 µM. 1% of 320,000 active;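 active means every valid replicate shows activation above 250% relative to neutral control wells; inactive means the rest, any valid replicate at or below 250%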;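 further: OY570 slx delta 5 strain wells were the positive control but not used for scaling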
WT yeast gro inh – growth inhibition of WT strain, primary screen, mitochondrial fusion inhibitor project, WT and mutant strains, chemical genetic. mitochondrial fusion phenotypic screen. inhibition, % at 10 µM. 2.1% of 190,000 active. AID 1362, 2008; in the data active means inhibition above about 58%; tested in S. cerevisiae
The depositor's hits bear a star; ? = inconclusive; · = no result shown; + = active, no number.

SMILES	CSC inhib	T cruzi inh	Efflux pump mplx	Beta apoptosis	SUMO Mot1 rescue	WT yeast gro inh
CCN(CC)S(=O)(=O)c1cc(OC)ccc1N=Nc1ccc(O)c2ncccc12	93.6*	41.0	-0.3	94.4*	-19.8	·
CNc1oc(Cc2cccc3ccccc23)nc1C#N	13.2	-1.8	0.1	-1.8	-2.8	-0.4
O=C(NCc1ccccn1)C(=O)Nc1nc(C23CC4CC(CC(C4)C2)C3)cs1	25.2	-8.2	-0.1	38.8	4.6	71.5*
CN1C(=O)c2ccccc2C(C(=O)O)C1c1cccc(Cl)c1 (stereo unspecified)	-4.5	0.8	0.7	0.9	0.7	-9.2
CC(C)=CCCC(C)CN(C)CCc1ccccn1 (stereo unspecified)	-7.7	63.3*	-0.2	-1.7	-13.0	-10.4
Cc1cc(C)nc(SC(C)CNS(=O)(=O)c2ccccc2)n1 (stereo unspecified)	-9.6	-8.3	0.0	-5.8	-12.8	-6.8
COc1ccc(C(=O)NC(=S)Nc2ccccc2N2CCOCC2)cc1Br	37.3	25.1	0.0	12.4	11.0	46.2
COCc1cc(C)nc(SCC(=O)Nc2cc(C(F)(F)F)ccc2N2CCOCC2)c1C#N	53.0	67.1*	2.6	-2.3	239.8	·
Cc1ccc(-n2c(Cl)c(Cl)nc(Cl)c2=O)cc1	90.9*	·	0.7	98.4*	27.1	62.2
CCOC(=O)c1c(S(=O)(=O)N2CCCC(C(=O)Nc3ccc(C)cn3)C2)c(C)n(C)c1C (stereo unspecified)	1.2	-1.0	0.0	-2.8	5.1	·
COc1ccccc1-c1oc2ccccc2c1C#CC1(N)CCCCC1	130.2*	·	-0.2	6.9	23.0	·
Cc1ccc(C)c(SCC(=O)NC(=O)NC2CCCC2)c1	·	·	0.0	·	·	·
CCN(CC)c1ncnc2c1ncn2Cc1c(Cl)cccc1Cl	25.1	-1.4	0.1	13.7	-10.7	-11.1
COc1ccc(NC(=O)COC(=O)c2cc(OC)c(OC)c(OC)c2)c([N+](=O)[O-])c1	-9.9	4.8	-0.1	-4.3	-31.2	·
O=C(Oc1cccc2cccnc12)c1cccc([N+](=O)[O-])c1	-13.9	-14.3	0.3	1.0	-12.0	2.6
O=C(NCc1cccnc1)C(=O)NCC(c1ccco1)N1CCN(c2ccccc2)CC1 (stereo unspecified)	-18.4	-20.6	0.2	-4.8	6.2	1.9
CCn1c(CSCc2ccc(Cl)cc2)nnc1SCC(=O)Nc1cccc(C(=O)O)c1	-18.2	·	0.1	-3.5	272.7	2.3
Cc1cccc(NC(=S)NCCSc2ccc(Cl)cc2)c1	32.6	33.8	-0.1	-0.1	15.7	80.6*
COc1ccc(N2CCN(C(=O)CC34CC5CC(CC(C5)C3)C4)CC2)c([N+](=O)[O-])c1	43.5	30.1	0.0	23.6	-4.7	66.3*
CCOC(=O)c1c(C)[nH]c(C)c1S(=O)(=O)NC(C)Cc1ccco1 (stereo unspecified)	4.8	-7.9	0.1	0.2	-0.7	·
COc1ccc(NC(=O)c2cc(C)no2)cc1OC	-16.6	-5.3	-0.1	-10.4	-26.7	·
CCOc1ccccc1NC(=O)c1cc(-c2ccncc2)nc2c(Cl)cccc12	·	57.1*	·	·	·	37.6
Clc1ccccc1/C=N/Nc1cc(N2CCOCC2)ncn1	-3.0	-0.4	-0.1	-4.5	-5.9	·
O=C(O)COc1ccc(/C=C/c2nc3ccc([N+](=O)[O-])cc3s2)cc1	-12.9	56.5*	0.0	-3.8	-21.4	·
COc1ccc(Nc2cc(Nc3ccccc3)ncn2)cc1	6.8	13.0	-0.1	-5.7	114.0	·
SMILES	CSC inhib	T cruzi inh	Efflux pump mplx	Beta apoptosis	SUMO Mot1 rescue	WT yeast gro inh
O=C(CN1C2=NCCCN2c2ccccc21)c1cccc(Br)c1	-3.6	13.8	0.0	1.1	·	0.6
COc1ccc(CNC(=O)CN(C)S(=O)(=O)c2ccc(Cl)cc2)cc1	-15.4	-14.8	0.0	-3.7	339.1*	-11.3
Cc1cccc(CCN(CC(=O)NCc2ccc(F)cc2)C(=O)c2csnn2)c1	·	4.2	0.1	-5.4	12.5	·
c1ccc(C2[C@H]3CN(Cc4cccnc4)[C@H](c4ccccc4)C34CC2(c2ccccc2)C4)cc1 (stereo partly specified)	-3.3	35.8	0.1	8.6	78.9	·
COc1cc(C(C(=O)NC(C)(C)C)N(Cc2ccccc2)C(=O)c2cnccn2)cc(OC)c1OC (stereo unspecified)	-7.6	-9.9	0.0	3.1	-25.9	-0.7
CSc1nc2ccc(NS(=O)(=O)c3c(Cl)cccc3Cl)cc2s1	27.0	-2.6	0.4	-6.2	214.5	67.1*
O=C(CCc1ccccc1)NNC(=S)NC(=O)c1ccccc1	2.7	-23.6	0.1	3.4	-9.5	42.3
C=CCn1c(O)c(N=Nc2ccccc2O)c2ccccc21	96.2*	·	0.2	-4.1	101.9	·
COC(=O)c1ccc(NC(=O)C(=O)c2c[nH]c3ccccc23)cc1	-6.4	-4.1	-0.1	·	12.3	·
COc1cccc(/C=N/NC(=O)c2ccc(COc3ccc(Cl)cc3Cl)o2)c1	1.2	·	0.1	-4.5	321.8*	2.9
Cc1cccc(OCc2n[nH]c(=S)n2Cc2ccccc2)c1	5.2	-14.7	0.1	-1.8	8.0	65.4*
O=C(Nc1nc(-c2cc3ccccc3o2)cs1)c1ccc(S(=O)(=O)N2CCCC2)cc1	18.4	65.5*	0.1	72.2	-13.4	-1.2
COc1ccc(CN(C(=O)c2ccc(-c3ccccc3)[nH]2)C(C(=O)NC(C)(C)C)c2ccncc2)cc1 (stereo unspecified)	23.7	58.5*	0.2	-4.7	-17.9	7.3
O=C(Nc1nc(-c2ccc(S(=O)(=O)N3CCCCCC3)cc2)cs1)c1cccs1	-15.8	70.3*	0.3	17.8	-6.4	4.8
COc1ccc(OCC(=O)Nc2cccc(C(=O)Nc3ccccc3C(=O)O)c2)cc1	-2.1	-0.5	-0.1	-0.7	-1.3	-8.5
CCOc1ccc(-n2cc(C(=O)Nc3cccc(Cl)c3)c3cc(OC)c(OC)cc3c2=O)cc1	-0.4	64.4*	0.8	9.9	-0.2	1.3
CC(C(=O)N1CCc2ccccc21)n1cnc2c1c(=O)n(C)c(=O)n2C (stereo unspecified)	·	·	-0.2	3.3	-14.3	·
CSc1nc2ccc(NS(=O)(=O)c3ccccc3F)cc2s1	-3.4	6.9	0.2	-1.9	-3.1	12.4
COCCN(CC(=O)Nc1cccc(C)c1C)C(=O)c1oc2ccccc2c1C	-8.6	·	-0.1	-15.6	4.0	·
CC[C@H](C)[C@@H](C(=O)NCCCCCCCCCCC(=O)N1CCN(C(=O)OC(C)(C)C)CC1)n1cc(CCCCN=C(NC(=O)OC(C)(C)C)NC(=O)OC(C)(C)C)nn1	3.7	·	0.3	112.2*	-6.7	·
